# Assays:
# Recombinant SQS (31-370) = target: T1, Recombinant SQS (31-370) (Homo sapiens, UniProt P37268); test: In vitro SQS activity assay; assay type: biochemical; details: compound at 1 μM, positive control
# T1 sequence (P37268 31-370): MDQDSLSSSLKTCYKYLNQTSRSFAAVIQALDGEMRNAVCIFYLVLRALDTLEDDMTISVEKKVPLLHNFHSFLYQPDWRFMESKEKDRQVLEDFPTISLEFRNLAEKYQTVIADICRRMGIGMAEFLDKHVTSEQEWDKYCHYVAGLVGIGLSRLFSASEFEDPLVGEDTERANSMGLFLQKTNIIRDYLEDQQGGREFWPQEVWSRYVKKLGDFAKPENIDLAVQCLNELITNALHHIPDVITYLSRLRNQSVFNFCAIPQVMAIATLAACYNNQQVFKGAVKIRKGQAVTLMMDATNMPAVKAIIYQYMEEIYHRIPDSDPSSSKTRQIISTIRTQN
# HeLa cells = test: Cell viability assay ± MBCD; assay type: cell-based, human; details: 72 h
# Procedure, shortened: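 HeLa cells grown 72 h in FBS-containing medium with methyl β-cyclodextrin at 3 mM (a concentration set as non-toxic for HeLa), treated with a range of test compound concentrations; viability read; n = 3, mean ± SD of one biological replicate shown.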
# [1] = phase II and III clinical trials, development stopped; cited from earlier work
# SQS = target: T2, SQS (Homo sapiens, UniProt P37268); test: Western blot of SQS protein levels in HeLa cells; assay type: cell-based; details: 18 h, 10 μM
# T2 sequence (P37268 1-417): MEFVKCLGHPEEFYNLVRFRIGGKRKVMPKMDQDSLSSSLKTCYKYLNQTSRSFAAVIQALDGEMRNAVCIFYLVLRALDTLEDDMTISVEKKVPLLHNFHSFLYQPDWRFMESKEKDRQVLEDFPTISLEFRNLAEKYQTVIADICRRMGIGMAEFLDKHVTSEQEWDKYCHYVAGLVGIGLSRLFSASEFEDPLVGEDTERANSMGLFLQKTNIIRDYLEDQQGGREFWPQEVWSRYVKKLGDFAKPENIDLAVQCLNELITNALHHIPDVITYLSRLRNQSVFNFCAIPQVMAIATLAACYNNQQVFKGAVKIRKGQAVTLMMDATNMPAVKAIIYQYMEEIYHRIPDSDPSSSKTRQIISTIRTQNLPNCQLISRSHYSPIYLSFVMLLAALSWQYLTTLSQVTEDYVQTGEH
# Procedure, shortened: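 HeLa cells were exposed to test compound, usually for 18 h, and SQS was detected by western blot (n = 2–4). DC50 and Dmax came from an 18 h dose–response (n = 4, mean ± SEM). A time course used 10 μM. Inhibitor arms were pre-incubated 2 h with MG132 (20 μM), chloroquine (20 μM) or MLN4924 (5 μM). A turnover arm used cycloheximide at 100 μg mL−1.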
compound,measurement,setting,value
"C=C(CC[C@]12O[C@H](C(=O)O)[C@@](O)(C(=O)O)[C@](C(=O)O)(O1)[C@H](OC(=O)/C=C/[C@@H](C)C[C@@H](C)CC)[C@H]2O)[C@@H](OC(C)=O)[C@H](C)Cc1ccccc1 [ZAA, zaragozic acid A]",inhibition of SQS activity,Recombinant SQS (31-370),completety inhibited the reaction
same,cell viability under cholesterol depletion,"HeLa cells; MBCD 3 mM, 5 and 10 μM",completely abolish cell viability
same,cell viability,HeLa cells; standard conditions (DMEM 10% FBS),neither ZAA nor KY02111 adversely affected cell viability
"COc1cccc([C@H]2O[C@H](CC(=O)N3CCC(CC(=O)O)CC3)C(=O)N(CC(C)(C)COC(C)=O)c3ccc(Cl)cc32)c1OC [TAK-475, lapaquistat acetate]",clinical safety finding,[1],hepatotoxicity accompanied by elevated bilirubin levels
CCNCCN(CC)c1nc(Nc2ccc3ncoc3c2)nc(N[C@@H](C)C2CCCCC2)n1 [LS-102],"SQS levels, tool compound alone",SQS,marked accumulation of SQS

# — article PMC10664564 (Chemical Science, 2023)
